Laboratory results: PMC3582387 (Chemistry & biology, 2012)

Assays:
MCL-1ΔNΔC [1] = target: T1, MCL-1ΔNΔC (Homo sapiens, UniProt Q07820); experiment: Competitive FP assay against the FITC-MCL-1 SAHBA/MCL-1ΔNΔC interaction; assay type: binding
MCL-1ΔNΔC [2] = target: T1, MCL-1ΔNΔC; experiment: BAX-mediated liposomal release assay, suppression by MCL-1ΔNΔC; assay type: biochemical; conditions: 20 nM tBID, 250 nM BAX
[3] = tested on: BCL-XL-rescued p185+Arf−/−/Mcl-1-deleted B-ALL cells; experiment: Cell viability; assay type: cell-based, murine
Bax−/−Bak−/− MEFs [4] = experiment: Caspase 3/7 activation, Bax−/−Bak−/− MEFs; assay type: cell-based, mouse; conditions: 8 h
Outline: (§1)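 Wild-type or Bax−/−Bak−/− mouse embryonic fibroblasts are kept in high-glucose DMEM with 10% FBS, penicillin/streptomycin, 2 mM L-glutamine, 50 mM HEPES, non-essential amino acids and 50 µM β-mercaptoethanol. Cells are seeded at 5×10^3/well for 24 h, then given serial dilutions of test compound or vehicle (0.4% DMSO). Caspase-Glo 3/7 reagent is added at 8 h and luminescence is read.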

[5] = tested on: BCL-XL-rescued p185+Arf−/−/Mcl-1-deleted B-ALL cells; experiment: Caspase 3/7 activation; assay type: cell-based, murine; conditions: 8 h post-treatment
MCL-1ΔNΔC [6] = target: T1, MCL-1ΔNΔC; experiment: Competitive FP assay against the FITC-BID BH3/MCL-1ΔNΔC interaction; assay type: binding
Bax−/−Bak−/− MEFs [7] = experiment: Cell viability, Bax−/−Bak−/− MEFs; assay type: cell-based, mouse; conditions: same dose range as leukemia cells, 24 h
Outline: (§2)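 MEFs (wild-type or Bax−/−Bak−/−) are maintained in supplemented high-glucose DMEM (10% FBS, antibiotics, L-glutamine, HEPES, β-mercaptoethanol). They are plated at 5×10^3 cells/well and allowed 24 h before exposure to serially diluted test compound, with 0.4% DMSO as vehicle. Viability is read as CellTiter-Glo luminescence after 24 h of treatment.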

wild-type MEFs [8] = experiment: Caspase 3/7 activation, wild-type MEFs; assay type: cell-based, mouse; conditions: 8 h
Outline: as §1

wild-type MEFs [9] = experiment: Cell viability, wild-type MEFs; assay type: cell-based, mouse; conditions: same dose range as leukemia cells, 24 h
Outline: as §2

[10] = tested on: MCL-1-rescued p185+Arf−/−/Mcl-1-deleted B-ALL cells; experiment: Cell viability; assay type: cell-based, murine
Outline: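 B-ALL cells come from Mcl-1f/f Arf−/− mouse marrow transformed with BCR-ABL(p185)-IRES-luciferase. They were stably transduced with MSCV-Puro-Mcl-1, and endogenous Mcl-1 was then deleted with MSCV-Cre-IRES-GFP; cells are kept in RPMI 1640/10% FBS. Cells (4×10^4/well) get serial dilutions of test compound or 0.4% DMSO in DMEM at 37 °C, with CellTiter-Glo luminescence read at 24 h. Data are normalized to vehicle; runs are at least duplicate and repeated twice with independent cultures.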

[11] = tested on: MCL-1-rescued p185+Arf−/−/Mcl-1-deleted B-ALL cells; experiment: Caspase 3/7 activation; assay type: cell-based, murine; conditions: 8 h post-treatment
Outline: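 Mcl-1-floxed Arf−/− mouse marrow was transformed with p185-IRES-luciferase, stably rescued with MSCV-Puro-Mcl-1, and endogenous Mcl-1 was deleted via MSCV-Cre-IRES-GFP. Cells were kept in supplemented RPMI 1640 and seeded at 4×10^4/well. Serial dilutions of test compound or vehicle (0.4% DMSO) were added in DMEM at 37°C. Caspase-Glo 3/7 luminescence was read at 8 h. Values were normalized to vehicle (mean ± SEM, ≥duplicate, two independent cultures).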

BCL-XLΔC = BCL-XLΔC (Homo sapiens, UniProt Q07817); experiment: Competitive FP assay against the FITC-BID BH3/BCL-XLΔC interaction; assay type: binding
BCL-XLΔC, sequence (Q07817 1-212 limits assumed, stated change not applied): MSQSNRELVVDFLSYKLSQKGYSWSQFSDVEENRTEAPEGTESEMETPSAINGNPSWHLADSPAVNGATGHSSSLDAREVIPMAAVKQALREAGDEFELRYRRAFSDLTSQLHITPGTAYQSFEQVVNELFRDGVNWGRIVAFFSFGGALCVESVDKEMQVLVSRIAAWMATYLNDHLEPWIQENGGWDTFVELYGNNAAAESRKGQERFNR

MCL-1/BAK complex = MCL-1/BAK complex (Mus musculus, UniProt P97287); experiment: Co-immunoprecipitation of MCL-1/BAK complex in MCL-1-reconstituted B-ALL cells; assay type: cell-based, murine; conditions: 6 h incubation
MCL-1/BAK complex, sequence (P97287 whole entry, one chain of several): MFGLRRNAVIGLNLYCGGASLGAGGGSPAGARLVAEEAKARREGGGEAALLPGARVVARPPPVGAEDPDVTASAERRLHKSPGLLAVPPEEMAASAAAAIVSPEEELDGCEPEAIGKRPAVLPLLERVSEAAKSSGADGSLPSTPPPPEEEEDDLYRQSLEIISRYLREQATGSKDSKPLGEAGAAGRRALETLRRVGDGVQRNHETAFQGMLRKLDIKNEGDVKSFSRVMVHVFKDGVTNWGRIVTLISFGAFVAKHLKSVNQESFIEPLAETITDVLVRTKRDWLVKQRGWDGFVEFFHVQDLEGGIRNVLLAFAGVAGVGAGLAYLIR
Outline: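 MCL-1-reconstituted Mcl-1-deleted B-ALL cells (5×10^6) were given vehicle or test compound for 6 h. Lysate was precleared on protein A/G, then taken with anti-MCL-1 overnight at 4°C plus A/G beads for 1 h. After three washes and elution at 90°C, SDS-PAGE/Western probed MCL-1 and BAK.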

T1 sequence (Q07820 172-327, stated change not applied): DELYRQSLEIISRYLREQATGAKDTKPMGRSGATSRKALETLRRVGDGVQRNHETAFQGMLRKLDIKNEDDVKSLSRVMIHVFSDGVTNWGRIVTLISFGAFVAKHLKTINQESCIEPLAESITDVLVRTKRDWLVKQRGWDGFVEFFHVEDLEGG

Competition with FITC-MCL-1 SAHBA for MCL-1ΔNΔC binding (in words) (MCL-1ΔNΔC [1])	Blockade of MCL-1ΔNΔC suppression of tBID-induced BAX activation (liposomal release) (MCL-1ΔNΔC [2])	Caspase 3/7 activation in Bax−/−Bak−/− MEFs (Bax−/−Bak−/− MEFs [4])	Competition with FITC-BID BH3 for MCL-1ΔNΔC binding (in words) (MCL-1ΔNΔC [6])	Caspase 3/7 activation in wild-type MEFs (wild-type MEFs [8])	IC50 (BCL-XLΔC) [µM]	IC50 (MCL-1ΔNΔC [6]) [µM]	Fold difference of IC50 for MCL-1ΔNΔC versus IC50 of ABT-737 for BCL-XLΔC (MCL-1ΔNΔC [6]; competition with FITC-BID BH3, MIM1 less potent) [fold]	Structure (SMILES)	IC50 ([3]; Mus musculus, 24 h, read-out: IC50, cell viability of BCL-XL-dependent cells) [µM]	Caspase 3/7 activation in BCL-XL-dependent cells [5]	Effect on viability of Bax−/−Bak−/− MEFs (Bax−/−Bak−/− MEFs [7])	Effect on viability of wild-type MEFs (wild-type MEFs [9])	Effect on viability of MCL-1-dependent cells (in words) ([10]; CellTiter-Glo at 24 h)	Caspase 3/7 activation in MCL-1-dependent cells [11]	Effect on viability of BCL-XL-dependent cells (in words) ([3]; CellTiter-Glo at 24 h)	Dissociation of the inhibitory MCL-1/BAK complex (co-immunoprecipitation) (MCL-1/BAK complex)	IC50 ([10]; Mus musculus, 24 h, read-out: IC50, cell viability of MCL-1-dependent cells) [µM]
had no effect	had no effect on MCL-1ΔNΔC activity	no observed caspase 3/7 activation	showed no activity toward MCL-1ΔNΔC	no observed caspase 3/7 activation	–	–	–	CN(C)CC[C@H](CSc1ccccc1)Nc1ccc(S(=O)(=O)NC(=O)c2ccc(N3CCN(Cc4ccccc4-c4ccc(Cl)cc4)CC3)cc2)cc1[N+](=O)[O-] [ABT-737, reference compound]	1.6	dose-responsive caspase 3/7 activation	no significant effect	no significant effect	no effect on the MCL-1-dependent cells	–	–	–	–
–	preventing BAX suppression by MCL-1ΔNΔC	no observed caspase 3/7 activation	–	no observed caspase 3/7 activation	> 50	4.8	7.5	Cc1cs/c(=N\C2CCCCC2)n1/N=C/c1ccc(O)c(O)c1O [MIM1, 4-((E)-(((Z)-2-(cyclohexylimino)-4-methylthiazol-3(2H)-yl)imino)methyl)benzene-1,2,3-triol]	–	–	no significant effect	no significant effect	–	dose-dependent induction of caspase 3/7 activity	little to no effect on the BCL-XL-dependent cells	dose-dependent dissociation of the inhibitory MCL-1/BAK complex	4.2
